Residue numbers refer to the chain shown, from its start.
Experiments:
Settings in all cases: stereoisomer not certain
OR8D2 (Homo sapiens) = biological target: T1, OR8D2 (Homo sapiens) (UniProt Q9GZM6)
T1 sequence (whole entry): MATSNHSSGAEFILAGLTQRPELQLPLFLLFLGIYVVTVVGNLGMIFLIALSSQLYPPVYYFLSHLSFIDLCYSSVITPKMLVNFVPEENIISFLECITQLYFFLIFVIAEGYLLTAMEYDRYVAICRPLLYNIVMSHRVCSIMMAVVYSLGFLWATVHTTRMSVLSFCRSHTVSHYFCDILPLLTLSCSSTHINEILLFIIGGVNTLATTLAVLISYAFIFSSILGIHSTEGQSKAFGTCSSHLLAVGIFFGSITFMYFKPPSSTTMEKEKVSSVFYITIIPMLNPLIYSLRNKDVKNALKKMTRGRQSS
Summary of the method: (§1)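 Assay methods differ from source to source, frequently being transient luciferase assays in mammalian cell lines. For each receptor–molecule pair, the label responsive (active) applies when the original authors judged the measured signal statistically different from baseline, and non-responsive (inactive) applies otherwise.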

OR8D4 (Homo sapiens) = biological target: T2, OR8D4 (Homo sapiens) (UniProt Q8NGM9)
T2 sequence (whole entry): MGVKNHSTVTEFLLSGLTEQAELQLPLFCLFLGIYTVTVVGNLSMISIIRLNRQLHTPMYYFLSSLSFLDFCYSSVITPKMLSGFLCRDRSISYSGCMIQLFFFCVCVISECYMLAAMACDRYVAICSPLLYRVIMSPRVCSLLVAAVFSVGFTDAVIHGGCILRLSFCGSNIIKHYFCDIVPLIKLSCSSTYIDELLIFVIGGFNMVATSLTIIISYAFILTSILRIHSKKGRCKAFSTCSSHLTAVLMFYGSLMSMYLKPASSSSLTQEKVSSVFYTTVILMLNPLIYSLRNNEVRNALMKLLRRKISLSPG
Summary of the method: as §1

OR8D4 C120Y R133K = tested on: T3, OR8D4 C120Y R133K
T3 sequence (whole entry): T2 sequence (whole entry) with C120Y, R133K
Summary of the method: as §1

OR8G1 (Homo sapiens) = biological target: T4, OR8G1 (Homo sapiens) (UniProt Q15617)
T4 sequence (whole entry): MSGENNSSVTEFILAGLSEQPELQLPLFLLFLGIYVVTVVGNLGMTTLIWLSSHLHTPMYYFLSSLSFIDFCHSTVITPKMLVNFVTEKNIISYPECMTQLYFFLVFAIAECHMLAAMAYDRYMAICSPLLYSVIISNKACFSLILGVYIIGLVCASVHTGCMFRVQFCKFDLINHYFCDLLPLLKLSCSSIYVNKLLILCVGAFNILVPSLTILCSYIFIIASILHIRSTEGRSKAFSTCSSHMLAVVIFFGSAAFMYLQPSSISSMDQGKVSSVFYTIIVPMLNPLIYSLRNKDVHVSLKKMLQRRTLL
Summary of the method: as §1

OR8G5 (Homo sapiens) = biological target: T5, OR8G5 (Homo sapiens) (UniProt Q8NG78)
T5 sequence (whole entry): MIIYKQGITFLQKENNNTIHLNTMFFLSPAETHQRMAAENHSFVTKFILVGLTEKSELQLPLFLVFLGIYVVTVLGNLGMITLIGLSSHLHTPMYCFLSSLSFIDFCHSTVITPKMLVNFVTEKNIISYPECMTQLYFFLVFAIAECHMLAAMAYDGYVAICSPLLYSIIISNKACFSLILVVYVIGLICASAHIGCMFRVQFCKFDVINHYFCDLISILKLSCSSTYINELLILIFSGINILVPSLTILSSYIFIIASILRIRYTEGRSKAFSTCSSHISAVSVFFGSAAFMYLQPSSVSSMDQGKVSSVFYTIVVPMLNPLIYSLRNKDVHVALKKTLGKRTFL
Summary of the method: as §1

OR8H1 (Homo sapiens) = biological target: T6, OR8H1 (Homo sapiens) (UniProt Q8NGG4)
T6 sequence (whole entry): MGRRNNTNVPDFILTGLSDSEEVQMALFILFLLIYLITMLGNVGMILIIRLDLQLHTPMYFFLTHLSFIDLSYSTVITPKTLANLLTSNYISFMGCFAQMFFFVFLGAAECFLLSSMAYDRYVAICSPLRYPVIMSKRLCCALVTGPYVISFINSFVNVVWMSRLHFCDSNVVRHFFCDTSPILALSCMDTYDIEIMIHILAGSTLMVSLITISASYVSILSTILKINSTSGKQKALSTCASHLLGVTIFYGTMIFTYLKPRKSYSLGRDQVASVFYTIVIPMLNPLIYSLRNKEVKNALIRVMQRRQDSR
Summary of the method: as §1

OR8H2 (Homo sapiens) = biological target: T7, OR8H2 (Homo sapiens) (UniProt Q8N162)
T7 sequence (whole entry): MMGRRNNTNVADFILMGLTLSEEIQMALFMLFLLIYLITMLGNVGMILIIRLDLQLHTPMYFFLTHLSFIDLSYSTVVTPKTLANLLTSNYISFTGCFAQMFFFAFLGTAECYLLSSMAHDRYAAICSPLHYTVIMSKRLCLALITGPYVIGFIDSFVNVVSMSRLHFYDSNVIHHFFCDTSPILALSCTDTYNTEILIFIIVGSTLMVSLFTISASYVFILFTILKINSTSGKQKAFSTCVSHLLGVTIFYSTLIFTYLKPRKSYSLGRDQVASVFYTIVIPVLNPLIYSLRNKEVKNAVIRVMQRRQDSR
Summary of the method: as §1

OR8H2 H120Y Y169C V284M = tested on: T8, OR8H2 H120Y Y169C V284M
T8 sequence (whole entry): T7 sequence (whole entry) with H120Y, Y169C, V284M
Summary of the method: as §1

OR8H3 (Homo sapiens) = biological target: T9, OR8H3 (Homo sapiens) (UniProt Q8N146)
T9 sequence (whole entry): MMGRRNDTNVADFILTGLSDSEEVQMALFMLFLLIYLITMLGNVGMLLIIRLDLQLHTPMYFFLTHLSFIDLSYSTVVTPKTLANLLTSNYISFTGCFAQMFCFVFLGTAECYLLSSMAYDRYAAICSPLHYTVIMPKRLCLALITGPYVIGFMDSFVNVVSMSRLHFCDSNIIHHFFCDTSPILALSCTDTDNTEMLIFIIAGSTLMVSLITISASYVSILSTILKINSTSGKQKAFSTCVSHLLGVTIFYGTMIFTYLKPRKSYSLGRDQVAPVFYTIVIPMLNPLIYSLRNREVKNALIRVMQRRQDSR
Summary of the method: as §1

OR8H3 = tested on: T10, OR8H3
T10 sequence (whole entry): T9 sequence (whole entry) with P137S
Summary of the method: as §1

OR8I2 (Homo sapiens) = biological target: T11, OR8I2 (Homo sapiens) (UniProt Q8N0Y5)
T11 sequence (whole entry): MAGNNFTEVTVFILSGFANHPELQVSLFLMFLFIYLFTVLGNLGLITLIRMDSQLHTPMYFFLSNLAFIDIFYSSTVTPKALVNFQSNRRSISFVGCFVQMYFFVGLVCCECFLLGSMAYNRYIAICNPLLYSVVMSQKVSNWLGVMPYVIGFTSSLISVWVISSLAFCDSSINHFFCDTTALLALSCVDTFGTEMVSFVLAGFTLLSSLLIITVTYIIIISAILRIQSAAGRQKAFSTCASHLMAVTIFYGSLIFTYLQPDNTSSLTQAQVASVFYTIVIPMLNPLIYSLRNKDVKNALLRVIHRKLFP
Summary of the method: as §1

OR8J1 (Homo sapiens) = biological target: T12, OR8J1 (Homo sapiens) (UniProt Q8NGP2)
T12 sequence (whole entry): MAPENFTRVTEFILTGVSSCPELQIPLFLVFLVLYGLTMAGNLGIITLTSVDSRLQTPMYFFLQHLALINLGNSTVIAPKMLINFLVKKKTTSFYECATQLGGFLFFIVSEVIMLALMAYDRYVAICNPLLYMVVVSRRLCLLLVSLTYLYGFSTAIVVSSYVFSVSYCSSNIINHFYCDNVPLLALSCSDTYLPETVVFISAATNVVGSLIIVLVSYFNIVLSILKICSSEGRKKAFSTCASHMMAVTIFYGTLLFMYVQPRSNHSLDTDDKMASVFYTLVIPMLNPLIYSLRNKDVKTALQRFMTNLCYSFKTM
Summary of the method: as §1

OR8J1 = tested on: T13, OR8J1
T13 sequence (whole entry): T12 sequence (whole entry) with Y120C
Summary of the method: as §1

OR8J3 (Homo sapiens) = biological target: T14, OR8J3 (Homo sapiens) (UniProt Q8NGG0)
T14 sequence (whole entry): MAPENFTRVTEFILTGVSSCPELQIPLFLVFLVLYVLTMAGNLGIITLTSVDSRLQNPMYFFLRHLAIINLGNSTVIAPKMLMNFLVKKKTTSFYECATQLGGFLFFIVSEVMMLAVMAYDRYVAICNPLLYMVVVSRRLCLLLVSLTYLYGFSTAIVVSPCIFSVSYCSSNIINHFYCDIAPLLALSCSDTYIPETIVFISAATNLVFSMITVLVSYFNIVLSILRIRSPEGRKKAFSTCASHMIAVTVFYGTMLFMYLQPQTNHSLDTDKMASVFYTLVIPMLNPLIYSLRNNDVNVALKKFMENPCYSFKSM
Summary of the method: as §1

OR8J3 E4V = tested on: T15, OR8J3 E4V
T15 sequence (whole entry): T14 sequence (whole entry) with E4V
Summary of the method: as §1

OR8K1 (Homo sapiens) = biological target: T16, OR8K1 (Homo sapiens) (UniProt Q8NGG5)
T16 sequence (whole entry): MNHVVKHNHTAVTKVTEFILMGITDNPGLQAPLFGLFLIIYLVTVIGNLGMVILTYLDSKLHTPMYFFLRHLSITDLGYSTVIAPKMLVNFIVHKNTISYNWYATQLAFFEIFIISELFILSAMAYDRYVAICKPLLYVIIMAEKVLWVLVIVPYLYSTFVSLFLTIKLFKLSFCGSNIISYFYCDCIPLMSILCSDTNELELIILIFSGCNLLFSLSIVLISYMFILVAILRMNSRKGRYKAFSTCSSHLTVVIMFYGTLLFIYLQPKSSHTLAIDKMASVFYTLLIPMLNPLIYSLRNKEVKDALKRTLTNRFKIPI
Summary of the method: as §1

OR8K3 (Homo sapiens) = biological target: T17, OR8K3 (Homo sapiens) (UniProt Q8NH51)
T17 sequence (whole entry): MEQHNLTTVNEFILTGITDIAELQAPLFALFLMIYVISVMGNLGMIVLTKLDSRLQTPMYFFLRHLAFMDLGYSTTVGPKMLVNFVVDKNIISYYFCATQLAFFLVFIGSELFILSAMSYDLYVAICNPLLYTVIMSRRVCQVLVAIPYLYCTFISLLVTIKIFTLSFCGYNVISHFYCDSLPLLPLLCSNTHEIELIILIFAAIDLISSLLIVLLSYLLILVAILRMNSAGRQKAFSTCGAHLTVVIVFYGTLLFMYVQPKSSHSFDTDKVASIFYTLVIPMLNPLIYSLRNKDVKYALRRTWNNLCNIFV
Summary of the method: as §1

OR8K5 (Homo sapiens) = biological target: T18, OR8K5 (Homo sapiens) (UniProt Q8NH50)
T18 sequence (whole entry): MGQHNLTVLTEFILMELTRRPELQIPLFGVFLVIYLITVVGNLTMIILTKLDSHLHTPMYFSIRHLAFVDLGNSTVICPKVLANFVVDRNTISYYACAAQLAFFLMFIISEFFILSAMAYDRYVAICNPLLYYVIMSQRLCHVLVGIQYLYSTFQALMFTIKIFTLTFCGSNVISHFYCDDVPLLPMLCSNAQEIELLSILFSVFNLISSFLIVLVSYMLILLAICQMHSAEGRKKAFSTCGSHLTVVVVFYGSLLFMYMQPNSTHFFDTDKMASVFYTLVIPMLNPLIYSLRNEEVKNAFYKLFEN
Summary of the method: as §1

OR8S1 (Homo sapiens) = biological target: T19, OR8S1 (Homo sapiens) (UniProt Q8NH09)
T19 sequence (whole entry): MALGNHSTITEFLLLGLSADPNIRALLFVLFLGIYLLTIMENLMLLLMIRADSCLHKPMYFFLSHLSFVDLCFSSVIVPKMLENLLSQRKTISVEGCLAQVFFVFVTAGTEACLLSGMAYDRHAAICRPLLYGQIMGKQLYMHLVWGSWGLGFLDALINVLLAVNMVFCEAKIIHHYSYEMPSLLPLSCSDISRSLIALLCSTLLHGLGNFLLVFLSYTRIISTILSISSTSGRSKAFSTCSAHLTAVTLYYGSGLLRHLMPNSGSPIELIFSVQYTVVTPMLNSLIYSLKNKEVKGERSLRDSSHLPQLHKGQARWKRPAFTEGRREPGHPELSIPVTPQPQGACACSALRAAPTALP
Summary of the method: as §1

Measured: odorant receptor agonist call

CC1=C(O)C(=O)C(C)O1 (centres undefined)
inactive: all assays above

O=c1ccc2ccccc2o1
inactive: OR8K5 (Homo sapiens)

CCC1OC(C)=C(O)C1=O (centres undefined)
inactive: all assays above

CC(CO)CS (centres undefined)
not listed: OR8D4 C120Y R133K | OR8H2 H120Y Y169C V284M | OR8H3 | OR8J1 | OR8J3 E4V
inactive: all other assays above

CCC(S)C(C)CO (centres undefined)
not listed: OR8D4 C120Y R133K | OR8H2 H120Y Y169C V284M | OR8H3 | OR8J1 | OR8J3 E4V
inactive: all other assays above

Cc1cnc(C)c(C)n1
inactive: all assays above

CCCCCCC=CCCC=O
inactive: all assays above

CC1=NC(C)C(C)S1 (centres undefined)
inactive: all assays above
